Source: ChEMBL document CHEMBL4038323, “Discovery and Kinetic Profiling of 7-Aryl-1,2,4-triazolo[4,3-a]pyridines: Positive Allosteric Modulators of the Metabotropic Glutamate Receptor 2” (J Med Chem, 2017)
pEC50, pKd, pKi: −log10 of the molar value.

Experiments:
[1] = biological target: T1, Metabotropic glutamate receptor 2 (Homo sapiens, UniProt Q14416); assay: Displacement of [3H]JNJ-46281222 from human metabotropic glutamate receptor 2 expressed in CHOK1 cell membranes assessed as association rate constant measured every 30 sec for 120 mins by scintillation proximity assay
How it was run: (§1)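 For the SPA competition association, CHO-K1_hmGlu2 membranes (20 µg) were pre-coupled 30 min to WGA SPA beads, then mixed with 6 nM [3H]JNJ-46281222, competitor and 1 mM glutamate. Counts were read every 30 s for 120 min at 28°C.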
Target sequence in this assay (Q14416 19-872 limits assumed): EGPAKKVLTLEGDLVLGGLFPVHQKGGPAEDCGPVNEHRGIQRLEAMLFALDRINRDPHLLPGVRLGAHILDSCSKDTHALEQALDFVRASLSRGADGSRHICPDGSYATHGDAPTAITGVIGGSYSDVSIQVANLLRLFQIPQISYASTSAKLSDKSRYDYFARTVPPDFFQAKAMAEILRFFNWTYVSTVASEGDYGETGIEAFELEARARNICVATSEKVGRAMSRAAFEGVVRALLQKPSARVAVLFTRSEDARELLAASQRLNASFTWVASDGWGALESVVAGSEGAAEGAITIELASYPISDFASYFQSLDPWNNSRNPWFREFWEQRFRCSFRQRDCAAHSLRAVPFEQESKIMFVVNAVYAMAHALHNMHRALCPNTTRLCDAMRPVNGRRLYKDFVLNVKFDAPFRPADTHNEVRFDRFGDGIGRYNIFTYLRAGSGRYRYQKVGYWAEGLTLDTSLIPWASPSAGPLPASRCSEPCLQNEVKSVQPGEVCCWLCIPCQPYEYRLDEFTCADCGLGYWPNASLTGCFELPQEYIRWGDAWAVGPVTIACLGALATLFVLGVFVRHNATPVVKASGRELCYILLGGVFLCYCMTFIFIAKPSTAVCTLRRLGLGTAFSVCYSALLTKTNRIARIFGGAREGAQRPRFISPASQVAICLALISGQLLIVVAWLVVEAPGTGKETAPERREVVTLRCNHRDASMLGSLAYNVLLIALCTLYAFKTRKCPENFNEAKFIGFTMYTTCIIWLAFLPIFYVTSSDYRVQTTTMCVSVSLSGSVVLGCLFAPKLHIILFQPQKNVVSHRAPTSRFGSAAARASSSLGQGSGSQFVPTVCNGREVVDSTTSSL

[2] = biological target: T1, Metabotropic glutamate receptor 2; assay: Displacement of [3H]JNJ-46281222 from human metabotropic glutamate receptor 2 expressed in CHOK1 cell membranes assessed as dissociation rate constant measured every 30 sec for 120 mins by scintillation proximity assay; how it was run: as §1
Target sequence in this assay (Q14416 19-872 limits assumed): as above

[3] = biological target: T1, Metabotropic glutamate receptor 2; assay: Displacement of [3H]JNJ-46281222 from human metabotropic glutamate receptor 2 expressed in CHOK1 cell membranes assessed as residence time measured every 30 sec for 120 mins by scintillation proximity assay; how it was run: as §1
Target sequence in this assay (Q14416 19-872 limits assumed): as above

[4] = biological target: T1, Metabotropic glutamate receptor 2; assay: Binding affinity to human metabotropic glutamate receptor 2 expressed in CHOK1 cell membranes by scintillation proximity assay
Target sequence in this assay (Q14416 whole entry): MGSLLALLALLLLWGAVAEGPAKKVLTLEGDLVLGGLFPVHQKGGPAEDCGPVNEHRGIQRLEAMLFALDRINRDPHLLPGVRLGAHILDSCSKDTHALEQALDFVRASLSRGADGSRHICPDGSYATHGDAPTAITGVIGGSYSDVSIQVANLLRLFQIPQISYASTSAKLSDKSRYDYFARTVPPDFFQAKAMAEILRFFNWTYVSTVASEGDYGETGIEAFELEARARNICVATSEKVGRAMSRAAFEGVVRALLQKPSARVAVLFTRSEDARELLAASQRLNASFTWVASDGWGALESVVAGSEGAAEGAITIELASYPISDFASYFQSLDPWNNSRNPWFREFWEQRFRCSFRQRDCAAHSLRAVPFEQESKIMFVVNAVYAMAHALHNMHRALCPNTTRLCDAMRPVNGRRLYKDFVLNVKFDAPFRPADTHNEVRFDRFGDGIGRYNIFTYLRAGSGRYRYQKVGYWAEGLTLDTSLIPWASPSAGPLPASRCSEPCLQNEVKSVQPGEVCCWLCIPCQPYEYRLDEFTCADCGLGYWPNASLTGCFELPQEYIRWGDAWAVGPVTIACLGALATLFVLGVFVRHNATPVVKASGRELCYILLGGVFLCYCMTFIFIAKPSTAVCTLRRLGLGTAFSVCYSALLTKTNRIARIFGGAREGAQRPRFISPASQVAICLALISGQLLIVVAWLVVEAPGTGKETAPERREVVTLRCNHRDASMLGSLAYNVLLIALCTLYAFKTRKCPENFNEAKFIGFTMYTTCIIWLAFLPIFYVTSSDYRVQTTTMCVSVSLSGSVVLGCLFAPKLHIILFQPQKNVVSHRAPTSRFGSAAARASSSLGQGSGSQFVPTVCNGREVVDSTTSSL

[5] = biological target: T1, Metabotropic glutamate receptor 2; assay: Positive allosteric modulation of human metabotropic glutamate receptor 2 expressed in CHOK1 cell membranes assessed as increase in glutamate-induced [35S]GTPgammaS binding preincubated for 30 mins followed by [35S]GTPgammaS addition measured after 30 mins by Topcount scintillation counting method; type: functional
Target sequence in this assay (Q14416 whole entry): as above

[6] = biological target: T1, Metabotropic glutamate receptor 2; assay: Displacement of [3H]-JNJ46281222 from human metabotropic glutamate receptor 2 expressed in CHOK1 cell membranes after 60 mins by microbeta counting analysis
Target sequence in this assay (Q14416 whole entry): as above

K [1] | K [2] [min⁻¹] | TIME [3] [h] | pKd [4] | pEC50 [5] | pKi [6] | SMILES
3 ×10⁶ /M/min | 0.076 | 0.22 | 7.60 | 7.13 | 8.19 | CCOCc1nnc2c(Cl)c(-c3ccc(Oc4ccc(C)nc4C)c(F)c3)ccn12
4.6 ×10⁶ /M/min | 0.086 | 0.193 | – | – | – | Cc1c(OCc2cccc(-c3ccc(C(=O)O)cc3)c2)cc2c(c1C)C(=O)C(C1CCCC1)C2 (configuration not stated)
6.7 ×10⁶ /M/min | 0.084 | 0.197 | 7.90 | 7.48 | 8.52 | O[C@H]1CC[C@H](Nc2ccc(-c3ccn4c(CC5CC5)nnc4c3Cl)cc2Cl)CC1
5 ×10⁶ /M/min | 0.101 | 0.165 | 7.69 | 6.65 | 7.21 | CC(C)Nc1ccc(-c2ccn3c(CC4CC4)nnc3c2Cl)cc1F
6.1 ×10⁶ /M/min | 0.044 | 0.378 | 8.14 | 8.54 | 8.82 | Cc1ccc(Oc2ccc(-c3ccn4c(CC5CC5)nnc4c3C(F)(F)F)cc2Cl)c(C)n1
9.8 ×10⁶ /M/min | 0.09 | 0.185 | 8.04 | 7.25 | 8.15 | Cc1cc(Oc2ccc(-c3ccn4c(CC5CC5)nnc4c3C(F)(F)F)cc2F)ccn1
3.6 ×10⁷ /M/min | 0.075 | 0.223 | 8.68 | 7.53 | 7.93 | CCOCc1nnc2c(C(F)(F)F)c(-c3ccc(Oc4ccc(C)nc4C)c(F)c3)ccn12
1.1 ×10⁷ /M/min | 0.173 | 0.0967 | 7.80 | 7.39 | 7.93 | COc1ccc(COc2ccc(-c3ccn4c(CC5CC5)nnc4c3C(F)(F)F)cc2F)cn1
5.5 ×10⁶ /M/min | 0.096 | 0.175 | 7.76 | 7.76 | 7.83 | Cc1ccc(Oc2ccc(-c3ccn4c(CC5CC5)nnc4c3C)cc2Cl)c(C)n1
1.1 ×10⁷ /M/min | 0.033 | 0.513 | – | – | – | O[C@H]1CC[C@H](Nc2ccc(-c3ccn4c(CC5CC5)nnc4c3C(F)(F)F)cc2Cl)CC1
6.9 ×10⁶ /M/min | 0.056 | 0.295 | 8.09 | 7.01 | 7.49 | O[C@H]1CC[C@@H](Oc2ccc(-c3ccn4c(CC(F)(F)F)nnc4c3Cl)cc2Cl)CC1
6.3 ×10⁶ /M/min | 0.097 | 0.172 | 7.82 | 7.39 | 8.71 | Cc1ccc(Oc2ccc(-c3ccn4c(CC5CC5)nnc4c3Cl)cc2F)c(C)n1
6.2 ×10⁶ /M/min | 0.097 | 0.172 | 7.81 | 6.82 | 8.13 | COc1ccc(CNc2ccc(-c3ccn4c(CC5CC5)nnc4c3Cl)cc2)cn1
3.4 ×10⁷ /M/min | 0.069 | 0.243 | 8.70 | 7.82 | 8.50 | COc1ccc(CNc2ccc(-c3ccn4c(CC5CC5)nnc4c3C(F)(F)F)cc2)cn1
3.6 ×10⁷ /M/min | 0.121 | 0.137 | 8.47 | 7.76 | 8.41 | CC(C)Nc1ccc(-c2ccn3c(CC4CC4)nnc3c2C(F)(F)F)cc1Cl
1.4 ×10⁷ /M/min | 0.084 | 0.198 | 8.21 | 7.53 | 8.17 | Clc1cc(-c2ccn3c(CC4CC4)nnc3c2Cl)ccc1NC1CC1
8.6 ×10⁶ /M/min | 0.086 | 0.193 | 8.00 | 7.11 | 7.66 | Cc1ccc(Oc2ccc(-c3ccn4c(CC5CC5)nnc4c3C)cc2F)c(C)n1
5.7 ×10⁶ /M/min | 0.058 | 0.285 | – | – | – | O[C@H]1CC[C@@H](Nc2ccc(-c3ccn4c(CC5CC5)nnc4c3C(F)(F)F)cc2Cl)CC1
2.1 ×10⁵ /M/min | 0.128 | 0.13 | – | – | – | Cc1cc(-c2nc(CN3CCNCC3)no2)cc2c1C(=O)N(Cc1ccc(OC(F)(F)F)cc1)C2
